Experiments:
[1] = Cytotoxicity against human non-small-cell lung carcinoma cell line H460 (NSCLC-H460); format: functional, cell-based
Procedure, shortened: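 Logarithmically growing cells were seeded in duplicate, exposed to drug for 1 h starting 24 h after seeding, and counted by Coulter counter 72 h after exposure. Drug was dissolved in DMSO before dilution. The IC50 is the concentration giving a 50% decrease in growth relative to untreated control.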

[2] = Percentage of body weight loss CD1 mice with human Non-Small-Cell tumor xenograft at a oral dose of 9 mg/kg; format: functional; settings: dose 15 mg/kg, in the assay text read “oral dose of 15 mg/kg” for “oral dose of 9 mg/kg”
Procedure, shortened: (§1)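 Nude athymic CD1 mice, 8–10 weeks old, bearing s.c. human lung tumor xenografts in both flanks. Given oral drug in 10 mL/kg on a q4dx4 schedule, beginning when tumors were visible but not measurable. Read-out is percent body weight loss after drug treatment.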

[3] = tested on: Homo sapiens; test: Percentage inhibition of tumor volume in treated versus control mice against human Non-Small-Cell tumor xenograft at a oral dose of 5 mg/kg; format: functional
Procedure, shortened: (§2)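 Nude athymic CD1 mice, 8–10 weeks old, with human lung tumor fragments implanted s.c. in both flanks. Oral dosing in 10 mL/kg, q4dx4, started when tumors were visible but not measurable. Tumor volume = d²×D/2 from caliper diameters. Percent inhibition of treated versus control volume taken 7–10 days after the last dose. Volumes compared by Student's t test, P<0.05.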

[4] = No. of dead mice/ total No. of mice bearing lung carcinoma LX-1 at a oral dose of 15 mg/kg; format: ADME, organism-based; design: dose 15 mg/kg, route oral; settings: mouse, in vivo
Procedure, shortened: (§3)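 Human lung tumor s.c. xenografts (fragments, both flanks) in nude athymic CD1 mice aged 8–10 weeks. Oral q4dx4 dosing at 10 mL/kg, begun when tumors were visible but not measurable. Toxicity is recorded as the number of dead mice over the total number of treated mice.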

[5] = Complete response in mice bearing lung carcinoma LX-1 at a oral dose of 15 mg/kg; format: functional, Mus musculus
Procedure, shortened: (§4)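 Nude athymic CD1 mice, 8–10 weeks old, carrying serially passaged human lung tumor fragments implanted s.c. in both flanks. Oral dosing in 10 mL/kg on a q4dx4 schedule, begun once tumors were visible but not yet measurable. Complete response means no detectable tumor for at least 10 days after the end of treatment.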

[6] = Percentage inhibition of tumor volume in treated versus control mice bearing lung carcinoma LX-1 at a oral dose of 15 mg/kg; format: functional; settings: Mus musculus; procedure, shortened: as §2
[7] = Log 10 cell kill induced in mice bearing lung carcinoma LX-1 at a oral dose of 15 mg/kg; format: functional, Mus musculus
Procedure, shortened: (§5)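 Nude athymic CD1 mice, 8–10 weeks, carrying s.c. human lung tumor fragments in both flanks. Given per os on a q4dx4 schedule at 10 mL/kg, starting when tumors were visible but not measurable. Volume = d²×D/2. Log10 cell kill = T−C/3.32 × tumor doubling time, where T and C are the days for treated and control tumors to reach a mean volume of 1000 mm³.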

[8] = tested on: NCI-H460; test: Percentage of body weight loss in CD1 mice with human Non-Small-Cell tumor xenograft at a oral dose of 5 mg/kg; format: functional; procedure, shortened: as §1
[9] = tested on: NCI-H460; test: Complete response in CD1 mice with human Non-Small-Cell tumor at a oral dose of 5 mg/kg after treatment with compound; format: functional; procedure, shortened: as §4
[10] = tested on: NCI-H460; test: Complete response in CD1 mice with human Non-Small-Cell tumor xenograft at a oral dose of 9 mg/kg; format: functional; procedure, shortened: as §4
[11] = tested on: NCI-H460; test: Percentage inhibition of tumor volume in treated versus control mice against human Non-Small-Cell tumor xenograft at a oral dose of 9 mg/kg; format: functional; settings: Mus musculus; procedure, shortened: as §2
[12] = tested on: NCI-H460; test: Complete response in CD1 mice with human Non-Small-Cell tumor at a oral dose of 9 mg/kg after treatment with compound; format: functional
Procedure, shortened: (§6)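 Nude athymic CD1 mice, 8–10 weeks old, bearing s.c. human lung tumor xenografts (tumor fragments implanted in both flanks). Oral dosing on a q4dx4 schedule at 10 mL/kg, starting when tumors were visible but not measurable. A complete response was scored as no evidence of tumor for at least 10 days after the end of treatment.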

[13] = tested on: NCI-H460; test: Log 10 cell kill induced in mice with human Non-Small-Cell tumor xenograft at a oral dose of 5 mg/kg; format: functional; procedure, shortened: as §5
[14] = (§7) No. of dead mice/ total No. of mice with human Non-Small-Cell tumor xenograft at a oral dose of 9 mg/kg; format: ADME, organism-based; design: dose 9 mg/kg, route oral; settings: in vivo; procedure, shortened: as §3
[15] = tested on: NCI-H460; test: as §7; format: ADME, organism-based; design: dose 9 mg/kg, route oral; settings: in vivo; procedure, shortened: as §3
[16] = tested on: NCI-H460; test: No. of dead mice/ total no of mice with human Non-Small-Cell tumor xenograft at a oral dose of 5 mg/kg; format: ADME, organism-based; design: dose 5 mg/kg, route oral; settings: in vivo; procedure, shortened: as §3
[17] = tested on: NCI-H460; test: Percentage of body weight loss of CD1 mice after treatment with compound; format: functional, Homo sapiens; procedure, shortened: as §1
[18] = tested on: NCI-H460; test: Complete response CD1 mice with human Non-Small-Cell tumor xenograft at a oral dose of 15 mg/kg; format: functional; procedure, shortened: as §4
[19] = tested on: NCI-H460; test: Percentage inhibition of tumor volume in treated versus control mice against human Non-Small-Cell tumor xenograft at a oral dose of 15 mg/kg; format: functional; settings: Mus musculus; procedure, shortened: as §2
[20] = tested on: NCI-H460; test: Complete response in CD1 mice with human Non-Small-Cell tumor at a oral dose of 15 mg/kg after treatment with compound; format: functional; procedure, shortened: as §6
[21] = Percentage of body weight loss in mice bearing lung carcinoma LX-1 at a oral dose of 15 mg/kg; format: functional, Mus musculus; procedure, shortened: as §1

Compound: CC[C@@]1(O)C(=O)OCc2c1cc1n(c2=O)Cc2c-1nc1ccccc1c2/C=N/OCC(=O)O
- IC50 [1]: 2330 nM

Compound: CC[C@@]1(O)C(=O)OCc2c1cc1n(c2=O)Cc2c-1nc1ccc(OC)cc1c2/C=N/OC(C)(C)C
- IC50 [1]: 70 nM

Compound: CC[C@@]1(O)C(=O)OCc2c1cc1n(c2=O)Cc2c-1nc1ccccc1c2/C=N/OC(=O)c1ccccc1
- IC50 [1]: 1770 nM

Compound: CC[C@@]1(O)C(=O)OCc2c1cc1n(c2=O)Cc2c-1nc1ccccc1c2/C=N/OCC(=O)NCCCNS(=O)(=O)c1ccccc1[N+](=O)[O-]
- IC50 [1]: 3000 nM

Compound: CC[C@@]1(O)C(=O)OCc2c1cc1n(c2=O)Cc2c-1nc1ccccc1c2/C=N/OC
- IC50 [1]: 40 nM

Compound: CC[C@@]1(O)C(=O)OCc2c1cc1n(c2=O)Cc2c-1nc1ccccc1c2/C=N/OC(C)(C)C(=O)OC(C)(C)C
- IC50 [1]: 140 nM

Compound: CC[C@@]1(O)C(=O)OCc2c1cc1n(c2=O)Cc2c-1nc1ccccc1c2/C=N/OCc1ccccc1
- IC50 [1]: 30 nM

Compound: CC[C@@]1(O)C(=O)OCc2c1cc1n(c2=O)Cc2c-1nc1ccccc1c2/C=N/OCc1ccc(N)cc1
- IC50 [1]: 25 nM

Compound: CC[C@@]1(O)C(=O)OCc2c1cc1n(c2=O)Cc2c-1nc1ccccc1c2/C=N/OCc1ncc[nH]1
- IC50 [1]: 210 nM

Compound: CC[C@@]1(O)C(=O)OCc2c1cc1n(c2=O)Cc2c-1nc1ccccc1c2/C(=N/O)c1ccccc1
- IC50 [1]: 5130 nM

Compound: CC[C@@]1(O)C(=O)OCc2c1cc1n(c2=O)Cc2c-1nc1ccc(O)cc1c2/C=N/OC(C)(C)C
- IC50 [1]: 130 nM

Compound: C=CCO/N=C/c1c2c(nc3ccccc13)-c1cc3c(c(=O)n1C2)COC(=O)[C@]3(O)CC
- IC50 [1]: 60 nM

Compound: CC[C@@]1(O)C(=O)OCc2c1cc1n(c2=O)Cc2c-1nc1ccccc1c2/C=N/OCc1c2ccccc2cc2ccccc12
- IC50 [1]: 190 nM

Compound: CC[C@@]1(O)C(=O)OCc2c1cc1n(c2=O)Cc2c-1nc1ccccc1c2/C=N/OCCN(C)C
- IC50 [1]: 300 nM

Compound: CC[C@@]1(O)C(=O)OCc2c1cc1n(c2=O)Cc2c-1nc1ccccc1c2/C=N/Oc1ccccc1
- IC50 [1]: 160 nM

Compound: CC[C@@]1(O)C(=O)OCc2c1cc1n(c2=O)Cc2c-1nc1ccccc1c2/C=N/OCc1ccc(-c2ccccc2)cc1
- IC50 [1]: 280 nM

Compound: CC[C@@]1(O)C(=O)OCc2c1cc1n(c2=O)Cc2c-1nc1ccccc1c2/C=N/OC(C)(C)CO
- IC50 [1]: 340 nM

Compound: CC[C@@]1(O)C(=O)OCc2c1cc1n(c2=O)Cc2c-1nc1ccc(O)cc1c2/C=N/OC
- IC50 [1]: 200 nM

Compound: CC[C@@]1(O)C(=O)OCc2c1cc1n(c2=O)Cc2c-1nc1ccccc1c2/C=N/OCC(=O)NCCCNC(=O)OC(C)(C)C
- IC50 [1]: 1700 nM

Compound: CC[C@@]1(O)C(=O)OCc2c1cc1n(c2=O)Cc2c-1nc1ccccc1c2/C=N/OC[C@H]1O[C@@H]2OC(C)(C)O[C@@H]2[C@H]2OC(C)(C)O[C@H]21
- IC50 [1]: 360 nM

Compound: CC[C@@]1(O)C(=O)OCc2c1cc1n(c2=O)Cc2c-1nc1ccccc1c2/C=N/OCC(=O)NCCCN
- IC50 [1]: 5200 nM

Compound: CC[C@@]1(O)C(=O)OCc2c1cc1n(c2=O)Cc2c-1nc1ccccc1c2/C(C)=N/OCc1ccccc1
- IC50 [1]: 130 nM

Compound: CC[C@@]1(O)C(=O)OCc2c1cc1n(c2=O)Cc2c-1nc1ccccc1c2/C=N/OCc1c(F)c(F)c(F)c(F)c1F
- IC50 [1]: 28 nM

Compound: CC[C@@]1(O)C(=O)OCc2c1cc1n(c2=O)Cc2c-1nc1ccccc1c2/C=N/OCc1ccc(C)cc1
- IC50 [1]: 20 nM

Compound: CC[C@@]1(O)C(=O)OCc2c1cc1n(c2=O)Cc2c-1nc1ccccc1c2/C=N/OCCC1CCCN(C)C1 (some centres undefined)
- IC50 [1]: 100 nM

Compound: CC[C@@]1(O)C(=O)OCc2c1cc1n(c2=O)Cc2c-1nc1ccccc1c2/C=N/OCC1CO1 (some centres undefined)
- IC50 [1]: 20 nM

Compound: CC[C@@]1(O)C(=O)OCc2c1cc1n(c2=O)Cc2c-1nc1ccccc1c2/C=N/OC(C)(C)C(=O)O
- IC50 [1]: 48000 nM

Compound: CC[C@@]1(O)C(=O)OCc2c1cc1n(c2=O)Cc2c-1nc1ccccc1c2/C=N/OCCN1CCOCC1
- IC50 [1]: 80 nM

Compound: CC[C@@]1(O)C(=O)OCc2c1cc1n(c2=O)Cc2c(/C=N/OC(C)(C)C)c3ccccc3[n+]([O-])c2-1
- IC50 [1]: 70 nM

Compound: CC[C@@]1(O)C(=O)OCc2c1cc1n(c2=O)Cc2c-1nc1ccccc1c2/C=N/O
- IC50 [1]: 32 nM

Compound: CC[C@@]1(O)C(=O)OCc2c1cc1n(c2=O)Cc2c-1nc1ccccc1c2/C=N/OCc1ccncc1
- IC50 [1]: 30 nM

Compound: CC[C@@]1(O)C(=O)OCc2c1cc1n(c2=O)Cc2c-1nc1ccccc1c2/C=N/OC(c1ccccc1)(c1ccccc1)c1ccccc1
- IC50 [1]: 1450 nM

Compound: CC[C@@]1(O)C(=O)OCc2c1cc1n(c2=O)Cc2c(/C=N/OC)c3ccccc3[n+]([O-])c2-1
- IC50 [1]: 2400 nM

Compound: CC[C@@]1(O)C(=O)OCc2c1cc1n(c2=O)Cc2c-1nc1ccccc1c2/C=N/OCCN
- IC50 [1]: 490 nM

Compound: CC[C@@]1(O)C(=O)OCc2c1cc1n(c2=O)Cc2c-1nc1ccccc1c2/C=N/OCc1ccc([N+](=O)[O-])cc1
- IC50 [1]: 17 nM

Compound: CC[C@@]1(O)C(=O)OCc2c1cc1n(c2=O)Cc2c-1nc1ccccc1c2/C=N/OCC1O[C@H](O)C(O)[C@H](O)[C@H]1O (some centres undefined)
- IC50 [1]: 32000 nM

Compound: CCc1c2c(nc3ccc(O)cc13)-c1cc3c(c(=O)n1C2)COC(=O)[C@]3(O)CC [7-ETHYL-10-HYDROXYCAMPTOTHECIN]
- IC50 [1]: 80 nM

Compound: CC[C@@]1(O)C(=O)OCc2c1cc1n(c2=O)Cc2cc3ccccc3nc2-1 [CAMPTOTHECIN]
- IC50 [1]: 330 nM

Compound: CC[C@@]1(O)C(=O)OCc2c1cc1n(c2=O)Cc2cc3c(CN(C)C)c(O)ccc3nc2-1 [TOPOTECAN]
- BWL [2]: 8%
- inhibition in vivo at 5 mg/kg [3]: 80%
- Toxicity [4]: 0
- CR [5]: 4
- inhibition in vivo at 15 mg/kg [6]: 99%
- LCK [7]: 3.7
- BWL [8]: 0%
- CR [9]: 0
- CR [10]: 0
- inhibition in vivo at 9 mg/kg [11]: 91%
- LCK [12]: 1.7
- LCK [13]: 1.3
- Toxicity [14]: 0
- Toxicity [15]: 0
- Toxicity [16]: 0
- BWL [17]: 0%
- CR [18]: 0
- inhibition in vivo at 15 mg/kg [19]: 98%
- LCK [20]: 2.1
- IC50 [1]: 1380 nM
- BWL [21]: 6%

Reference: ChEMBL document CHEMBL1134616, “Novel 7-oxyiminomethyl derivatives of camptothecin with potent in vitro and in vivo antitumor activity” (J Med Chem, 2001)
